Bioassay records from PubChem BioAssay.
Only some compounds are listed: those with a hit (about 5.3% of all), similar ones and a draw of the others.
NALP3 yeast inh: NALP3 inhibition in yeast | Yeast reconstituted NLRP3/ASC/caspase-1, beta-gal luminescence, 24 h | inhibition, % at 10 µM | 0.39% of 330,000 active;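 active means inhibition of 50% or more; inactive means inhibition below 50%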
CSC inhib: cancer stem cell inhibition. cancer stem cell-like cells viability, luminescence. inhibition, % at 7.5 µM. 1.1% of 300,000 active; in the data active means inhibition above about 75%; inconclusive means no clear call, values can overlap the other calls; tested in HMLE shEcad cells
Beta cell apopt: blocks beta cell apoptosis | INS-1E cytokine-induced death, ATP luminescence, 48 h; percent of positive-control rescue, neutral wells zero | protection from apoptosis, % (concentration not given with the values) | 0.8% of 300,000 active;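 active means Every replicate reaches about 75%, or at least half do and their mean reaches it too, limit read from the data; inconclusive means At least half of replicates reach the limit but their mean does not; inactive means Under half of replicates reach the limit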;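 further: higher means more ATP so stronger rescue from cytokine killing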
T cruzi inh: T. cruzi replication inhibition. T. cruzi beta-gal in NIH3T3, luminescence, 90 h. inhibition, % (test concentration not listed). 1.4% of 300,000 active. AID 1885;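 active means mean inhibition across valid replicates above about 55%, limit read from the data; inconclusive means mean below that limit but half or more replicates reach it; inactive means mean below it, under half of replicates reach it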;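 further: signal also drops with host cell toxicity which is not excluded here; higher percent means less beta-gal luminescence so fewer parasites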
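Assay system: NIH/3T3 fibroblasts plus reporter T. cruzi. Amount: NIH/3T3 cells, 5,000 per well. Buffer or medium: DMEM, 2% fetal bovine serum. Doses: compound pinned at 50 nL/well, DMSO. Schedule: ≥90 h infection period, 3 h prior cell attachment. Signal: luminescent β-galactosidase signal after 60 min lysis. Read-out: parasite load inhibition, %.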
Mdm2 MdmX PPI: inhibitors of human Mdm2/MdmX interaction; O15151+Q00987; AID 485346; 3% of 330,000 active; SaOS-2 split-luciferase Mdm2/MdmX complementation, luminescence; inhibition, % at 8 µM;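 active means inhibition of at least 50% at 8 µM in the primary screen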
Calb FLC: C. albicans growth modulation with fluconazole; C. albicans CaCi-2 + fluconazole, Alamar Blue growth, 48 h; 0.57% of 300,000 active; growth inhibition, % (test concentration not listed);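 active means growth inhibition above about 58% in most replicates, limit read from the data, passing the limit was not always enough; inconclusive means exactly half the replicates above a set limit; inactive means most replicates below a set limit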;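 further: all wells also contain fluconazole at 8 µg/ml as a sub-toxic cotreatment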
Mdm2 MdmX conf: confirmation of human Mdm2/MdmX interaction inhibitors | 55% of 10,000 active | inhibition, % at 8 µM | Mdm2-MdmX binding, luminescent assay | shares compounds with Mdm2 MdmX PPI; in the data active means inhibition above about 40%
FLuc counter: inhibits full-length luciferase, flagging false Mdm2/MdmX hits; inhibition, % at 8 µM; SaOS-2 full-length luciferase counterscreen, luminescence; shares compounds with Mdm2 MdmX PPI; 77% of 6,200 active;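 active means mean inhibition at 8 µM reaching about 37%, which flags the compound as non-specific, limit read from the data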;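 further: p53-null SaOS-2 cells with luciferase driven by a doxycycline-inducible promoter; compound on cells about two nights before reading with doxycycline added after day one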
Numbers stand for hits; n = inactive; u = inconclusive; x = not tested or not shown.

SMILES | NALP3 yeast inh | CSC inhib | Beta cell apopt | T cruzi inh | Mdm2 MdmX PPI | Calb FLC | Mdm2 MdmX conf | FLuc counter
CCOC(=O)c1c(-c2ccccc2)oc2ccc(OCC(O)CN(C)C)cc12 (centres undefined) | n | n | x | n | 73.7 | 93.8 | n | n
CN(CC(=O)Nc1ccc(F)c(F)c1F)C1CCCCC1 | n | n | n | n | n | n | x | x
CC(Oc1cc(Cl)ccc1Cl)C(=O)N/N=C\c1ccnn1C (centres undefined) | n | n | n | n | n | n | x | x
CCN1C(=O)[C@H]2[C@@H](c3ccc(-c4ccc(Cl)c(Cl)c4)c(OC)c3)N[C@@](C)(C(=O)OC)[C@H]2C1=O | n | n | n | n | 57.0 | n | 45.0 | 70.5
COc1cccc(/C=N/NC(=O)c2cc(-c3cccn3C)n[nH]2)c1O | n | 87.2 | n | n | 53.1 | 103.2 | 63.5 | n
N/C(=N\OC(=O)c1ccc(Cl)cc1)c1cccnc1 | n | n | n | n | n | n | x | x
CC1CCN(Cc2c(C(=O)N/N=C/c3cc(Cl)ccc3O)nnn2-c2nonc2N)CC1 | n | x | 88 | 61 | 79 | u | 84 | n
COc1ccc(C(=O)NCC(c2cccs2)N2CCc3ccccc32)c(OC)c1 (centres undefined) | n | n | n | n | n | n | x | x
FC(F)Sc1ccc(-n2cc(-c3ccc(Cl)cc3)[n+]3c2CCC3)cc1 | n | x | n | n | n | n | x | x
CC1=C(Nc2ccc(C(=O)O)cc2)C(=O)c2ccccc2C1=O | n | n | n | n | n | n | x | x
Cc1nc(Nc2cccc(C(F)(F)F)c2)nc2c1C(=O)CC(C)C2 (centres undefined) | n | n | n | x | 54 | n | n | x
Cc1ccc(-c2cc3c(N=O)c4ccccc4c-3n[nH]2)cc1 | n | 87 | n | n | 93 | n | 89 | 46
O=C(NCCCc1ccccc1)C1CCN(S(=O)(=O)c2ccc(F)cc2)CC1 | n | n | n | n | n | n | x | x
CCOc1ccc(CCNC(=O)Cn2ncn3nc(-c4ccc(OC)cc4)cc3c2=O)cc1OCC | n | n | x | n | 59 | n | n | x
CCOC(=O)c1c(NC(C)=O)sc2c(OCC(O)CNC(C)(C)C)c(Br)ccc12 (centres undefined) | n | n | n | n | 100.3 | n | 100.0 | 54.0
CCSc1nnc(NC(=O)c2c(C)noc2C)s1 | n | n | n | n | n | n | x | x
O=C(CN1C(=O)/C(=C\c2cccc(Br)c2)Oc2ccccc21)NCCCN1CCOCC1 | n | n | x | n | 63 | n | n | x
C/C(=N\NC(N)=O)c1cccc(Cl)c1 | n | n | n | n | n | n | x | x
CC[C@]12c3[nH]c4cc(CCC(=O)N(C)C)ccc4c3CCN1C(=O)[C@@H](CC(=O)NCC13CC4CC(CC(C4)C1)C3)C[C@@H]2C(=O)N1CCN(C(=O)c2ccco2)CC1 | x | x | x | x | 50.2 | x | n | x
O=C(N/N=C/c1ccc(F)cc1)c1ccccc1 | n | n | n | n | n | n | x | x
COc1ccccc1NC(=O)CNC(=O)CC12CC3CC(CC(C3)C1)C2 | n | n | n | x | n | x | x | x
COc1ccc(C2CC(c3ccccc3OC(C)=O)=NN2C(=O)/C=C/c2ccccc2)cc1OC (centres undefined) | n | n | n | n | n | n | x | x
O=C(c1ccccc1)c1ccc(OCC(O)CN2CCCCC2)cc1 (centres undefined) | n | n | n | n | n | n | x | x
O=C(CN1CCCc2ccccc21)N/N=C/c1ccccc1 | n | n | n | n | n | n | x | x
COc1ccccc1CCNC(=O)Cn1ccc2cc(S(=O)(=O)N3CCC(C)CC3)ccc21 | n | n | n | n | n | n | x | x
SMILES | NALP3 yeast inh | CSC inhib | Beta cell apopt | T cruzi inh | Mdm2 MdmX PPI | Calb FLC | Mdm2 MdmX conf | FLuc counter
O=C(Oc1c(-c2ccccc2)c(=O)n2c3c(cccc13)CC2)c1cccc([N+](=O)[O-])c1 | n | n | n | n | 69.8 | n | 74.8 | 39.4
CN(C)CCCN(C(=O)CCc1ccccc1)c1nc2ccc(Br)cc2s1 | n | n | n | n | 58 | n | n | 52
CCCSc1cc(NCCOC(=O)CCC)c([N+](=O)[O-])c2nonc12 | n | n | n | n | n | n | x | x
Cc1cc(C(=O)N/N=C/c2ccccn2)n[nH]1 | n | n | n | n | n | n | x | x
COc1cc(/C=C2\COC/C(=C\c3ccc(O)c(OC)c3)C2=O)ccc1O | n | 87 | n | n | 100 | n | 100 | 53
Cc1nc2c(-c3ccc(Cl)cc3)cnn2c(N)c1-c1ccc(F)cc1 | n | n | n | n | 88 | n | 85 | 105
O=C(Nc1cnccn1)Nc1ccccc1Cl | n | n | n | n | n | u | x | x
COC(=O)[C@H]1C[C@H](O)CN1S(=O)(=O)c1ccc(Br)cc1F | x | x | x | x | n | x | x | x
Cc1nn(-c2ccccc2)c(C)c1NC(=O)COc1ccc(C#N)cc1 | n | n | n | n | n | n | x | x
Cc1ccc(S(=O)(=O)CCC(=O)OCC(=O)NC(C)c2ccccc2)cc1 (centres undefined) | n | x | n | x | n | x | x | x
COc1ccccc1N1CCN(C(=O)C2c3ccccc3Oc3ccccc32)CC1 | n | n | n | n | 64 | n | 56 | 89
COc1ccc(-n2nnnc2-c2cccc(OC)c2)cc1 | n | n | n | n | 56.1 | n | 54.5 | 66.5
Cc1cc(N2CCN(Cc3nc(-c4ccc(Cl)cc4)oc3C)CC2)cc(C)n1 | n | n | n | n | 64 | n | n | 68
Nc1ncnc2c1ncn2CCOc1ccccc1 | n | n | n | n | 59.2 | n | n | x
COc1cccc(N2CC(O)=C(c3nc4ccccc4s3)C2=N)c1 | n | n | n | n | 70 | n | 57 | 111
CCOC(=O)c1sc(NC(=O)CSc2ccccn2)c(C#N)c1C | n | n | x | n | 74 | n | n | x
N=c1n(CC(=O)c2ccc(Br)cc2)c2ccccc2n1Cc1ccccc1 | n | n | n | x | 96.7 | x | 75.5 | 55.4
Cn1c(=O)c2c(nc(NCCCN3CCOCC3)n2Cc2ccc(Cl)cc2)n(C)c1=O | n | n | n | n | n | n | x | x
CCN1C(=O)[C@H]2[C@@H](c3ccc(-c4ccc(Cl)c(Cl)c4)cc3)N3CCCC[C@@]3(C(=O)OC)[C@H]2C1=O | n | n | n | n | 65.6 | n | n | x
